Test results as given in ChEMBL document CHEMBL2057109, “Synthesis, biological evaluation, and molecular docking studies of 2,5-substituted-1,4-benzoquinone as novel urease inhibitors” (Bioorg Med Chem, 2012).
Calls of active or inactive are those of the source. No cut-off for these calls is given here.

What was measured:
[1] = target: Urease subunit alpha/Urease subunit beta (Helicobacter pylori (strain ATCC 700392 / 26695) (Campylobacterpylori)) (UniProt P69996+P14916); assay: Inhibition of Helicobacter pylori urease assessed as ammonia production at 100 uM preincubated for 3 hrs measured by indophenol method
[2] = target: Urease subunit alpha/Urease subunit beta (Helicobacter pylori (strain ATCC 700392 / 26695) (Campylobacterpylori), UniProt P69996); assay: Inhibition of Helicobacter pylori urease assessed as ammonia production preincubated for 3 hrs measured by indophenol method
In short: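 Enzyme came from H. pylori broth cultures (2.0 × 10⁸ CFU/mL), which were pelleted at 5000 g and 4 °C, washed twice in PBS at pH 7.4, and stored at −80 °C. Urease and test compound were pre-incubated for 3 h at room temperature. Ammonia production was then quantified by the Weatherburn indophenol method.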

Sequence of Urease subunit alpha/Urease subunit beta (Helicobacter pylori (strain ATCC 700392 / 26695) (Campylobacterpylori)) (P14916 whole entry, looked up): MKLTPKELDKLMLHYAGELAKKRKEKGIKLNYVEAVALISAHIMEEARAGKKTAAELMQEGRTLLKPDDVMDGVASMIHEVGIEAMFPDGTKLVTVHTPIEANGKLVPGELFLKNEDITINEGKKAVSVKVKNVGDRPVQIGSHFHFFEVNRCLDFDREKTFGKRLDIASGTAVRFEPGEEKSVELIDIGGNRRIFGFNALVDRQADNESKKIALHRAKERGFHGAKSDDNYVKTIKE
Sequence of Urease subunit alpha/Urease subunit beta (Helicobacter pylori (strain ATCC 700392 / 26695) (Campylobacterpylori)) (P69996 whole entry, looked up): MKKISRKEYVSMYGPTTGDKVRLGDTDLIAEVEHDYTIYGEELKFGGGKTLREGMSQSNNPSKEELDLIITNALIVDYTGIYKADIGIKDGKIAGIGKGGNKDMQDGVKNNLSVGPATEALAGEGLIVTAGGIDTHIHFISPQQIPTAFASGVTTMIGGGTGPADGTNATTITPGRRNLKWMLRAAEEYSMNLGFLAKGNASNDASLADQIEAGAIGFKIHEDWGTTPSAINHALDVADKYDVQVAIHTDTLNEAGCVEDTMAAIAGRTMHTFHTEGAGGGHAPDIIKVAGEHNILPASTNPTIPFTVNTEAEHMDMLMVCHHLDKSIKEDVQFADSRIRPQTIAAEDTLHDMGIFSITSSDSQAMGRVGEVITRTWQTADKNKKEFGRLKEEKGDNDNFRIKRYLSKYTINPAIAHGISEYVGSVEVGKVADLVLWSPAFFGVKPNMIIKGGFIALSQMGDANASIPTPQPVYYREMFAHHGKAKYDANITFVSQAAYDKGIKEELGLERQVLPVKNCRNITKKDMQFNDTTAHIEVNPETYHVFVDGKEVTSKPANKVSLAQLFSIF
Sequence of Urease subunit alpha/Urease subunit beta (P69996 whole entry): as the sequence (P69996 whole entry, looked up) above
Sequence of Urease subunit alpha/Urease subunit beta (P14916 whole entry, further chain): as the sequence (P14916 whole entry, looked up) above

Compound | inhibition [1] | IC50 [2] [µM]
CC(=O)NO [ACETOHYDROXAMIC ACID] | 85.2% | 46.3
O=C1C=C(NC2CCCCC2)C(=O)C=C1NC1CCCCC1 | 62.7% | 41.5
O=C1C=C(NC2CC2)C(=O)C=C1NC1CC1 | inactive | 
O=C1C=C(NCCN2CCOCC2)C(=O)C=C1NCCN1CCOCC1 | 81.6% | 27.3
CC(C)NC1=CC(=O)C(NC(C)C)=CC1=O | inactive | 
O=C1C=C(NCCNc2ccccc2)C(=O)C=C1NCCNc1ccccc1 | inactive | 
O=C1C=C(NC2CCCC2)C(=O)C=C1NC1CCCC1 | 68.8% | 35.4
